By pIC50 is commonly meant the negative decadic logarithm of the IC50, by convention in mol/L. One may read the efflux ratio as the permeability from basolateral to apical divided by that in the opposite direction, in the common usage. What is called clearance is a measure of how efficiently the substance is removed, as volume per time.

One data set addresses Phospholipase D2 (Homo sapiens, UniProt O14939). Briefly: Inhibition of PLD2 (unknown origin) expressed in human HEK cells by immunoprecipitation. Format: cell-based. The method in brief: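 PLD1 or PLD2 immunoprecipitated from HEK-293 cell lysates and captured on plate with an antibody (ELISA format); 08:0 phosphatidylcholine substrate; released choline detected by Amplex Red readout.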

Data set [1] can be described thus: Microsomal stability in human liver microsomes assessed as intrinsic clearance. Format: ADME, Microsome. Particulars: read-out: CLH. The method in brief: (§1)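 Intrinsic clearance (CLint) determined in rat or human liver microsomes.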
The next data set concerns BCRP. Briefly: Efflux ratio of apparent permeability from basolateral to apical side over apical to basolateral side in dog MDCK-BCRP cells. Format: ADME, cell-based, Canis lupus familiaris.
Data set [2] concerns the target Phospholipase D1 (Homo sapiens) (UniProt Q13393). Briefly: Inhibition of PLD1 in human Calu-1 cells assessed as reduction in d9-phosphobutanol formation by mass spectrometry-based transphosphatidylation assay.
A short description of data set [3]: Unbound clearance in iv dosed rat administered as cassette dose. Format: ADME, organism-based. Particulars: in vivo. In outline:
(§2)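 Rat IV clearance from cassette dosing; unbound clearance calculated as CL/fu.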

In the next data set the target is T1, Phospholipase D1 (Homo sapiens, UniProt Q13393).
T1 sequence (Q13393 whole entry): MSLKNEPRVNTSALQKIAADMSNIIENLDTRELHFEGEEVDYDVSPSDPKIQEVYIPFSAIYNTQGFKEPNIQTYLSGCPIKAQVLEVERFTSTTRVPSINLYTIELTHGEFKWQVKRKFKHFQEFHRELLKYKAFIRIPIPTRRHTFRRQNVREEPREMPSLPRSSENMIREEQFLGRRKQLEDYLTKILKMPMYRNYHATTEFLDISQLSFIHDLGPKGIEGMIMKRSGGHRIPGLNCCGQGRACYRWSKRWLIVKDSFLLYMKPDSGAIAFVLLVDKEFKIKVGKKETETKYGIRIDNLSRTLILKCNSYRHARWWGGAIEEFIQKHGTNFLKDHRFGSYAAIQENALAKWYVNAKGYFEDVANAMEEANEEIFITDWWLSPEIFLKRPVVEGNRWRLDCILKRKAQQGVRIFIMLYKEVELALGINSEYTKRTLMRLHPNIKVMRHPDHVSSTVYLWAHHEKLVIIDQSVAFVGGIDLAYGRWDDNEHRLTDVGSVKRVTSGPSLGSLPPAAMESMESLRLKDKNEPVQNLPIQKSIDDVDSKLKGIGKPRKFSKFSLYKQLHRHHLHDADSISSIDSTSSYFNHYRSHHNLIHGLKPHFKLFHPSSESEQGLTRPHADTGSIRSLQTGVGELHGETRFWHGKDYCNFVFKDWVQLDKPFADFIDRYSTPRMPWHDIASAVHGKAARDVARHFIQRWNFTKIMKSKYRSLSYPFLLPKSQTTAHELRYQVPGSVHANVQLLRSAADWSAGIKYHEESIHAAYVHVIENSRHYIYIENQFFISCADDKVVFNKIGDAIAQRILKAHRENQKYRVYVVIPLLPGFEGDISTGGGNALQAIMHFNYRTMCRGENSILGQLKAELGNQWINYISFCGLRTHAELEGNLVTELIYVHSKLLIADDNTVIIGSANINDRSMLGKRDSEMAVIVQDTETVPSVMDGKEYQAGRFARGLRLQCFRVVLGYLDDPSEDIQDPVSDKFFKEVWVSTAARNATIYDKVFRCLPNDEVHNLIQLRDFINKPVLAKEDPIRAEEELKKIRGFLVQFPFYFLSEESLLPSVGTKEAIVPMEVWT
Briefly: Inhibition of PLD1 (unknown origin) expressed in human HEK cells by immunoprecipitation assay. Format: cell-based.

The next data set relates to MDR1 (P-gp). Briefly: Efflux ratio of apparent permeability from basolateral to apical side over apical to basolateral side in dog MDCK-MDR1 cells. Format: ADME, cell-based, Canis lupus familiaris. In outline: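 Efflux ratio calculated as Papp(B–A)/Papp(A–B) across MDR1-transfected MDCK monolayers.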
Data set [4] can be described thus: Microsomal stability in rat liver microsomes assessed as intrinsic clearance. The class given is ADME, Microsome. Particulars: read-out: CLH. The method in brief: as §1
Data set [5] is described as follows: Clearance in iv dosed rat administered as cassette dose. The class given is ADME, organism-based. Particulars: in vivo. The method in brief: as §2

Each structure is given as a SMILES string. pIC50: −log10 of the molar value.

Sequence of Phospholipase D2 (O14939 whole entry): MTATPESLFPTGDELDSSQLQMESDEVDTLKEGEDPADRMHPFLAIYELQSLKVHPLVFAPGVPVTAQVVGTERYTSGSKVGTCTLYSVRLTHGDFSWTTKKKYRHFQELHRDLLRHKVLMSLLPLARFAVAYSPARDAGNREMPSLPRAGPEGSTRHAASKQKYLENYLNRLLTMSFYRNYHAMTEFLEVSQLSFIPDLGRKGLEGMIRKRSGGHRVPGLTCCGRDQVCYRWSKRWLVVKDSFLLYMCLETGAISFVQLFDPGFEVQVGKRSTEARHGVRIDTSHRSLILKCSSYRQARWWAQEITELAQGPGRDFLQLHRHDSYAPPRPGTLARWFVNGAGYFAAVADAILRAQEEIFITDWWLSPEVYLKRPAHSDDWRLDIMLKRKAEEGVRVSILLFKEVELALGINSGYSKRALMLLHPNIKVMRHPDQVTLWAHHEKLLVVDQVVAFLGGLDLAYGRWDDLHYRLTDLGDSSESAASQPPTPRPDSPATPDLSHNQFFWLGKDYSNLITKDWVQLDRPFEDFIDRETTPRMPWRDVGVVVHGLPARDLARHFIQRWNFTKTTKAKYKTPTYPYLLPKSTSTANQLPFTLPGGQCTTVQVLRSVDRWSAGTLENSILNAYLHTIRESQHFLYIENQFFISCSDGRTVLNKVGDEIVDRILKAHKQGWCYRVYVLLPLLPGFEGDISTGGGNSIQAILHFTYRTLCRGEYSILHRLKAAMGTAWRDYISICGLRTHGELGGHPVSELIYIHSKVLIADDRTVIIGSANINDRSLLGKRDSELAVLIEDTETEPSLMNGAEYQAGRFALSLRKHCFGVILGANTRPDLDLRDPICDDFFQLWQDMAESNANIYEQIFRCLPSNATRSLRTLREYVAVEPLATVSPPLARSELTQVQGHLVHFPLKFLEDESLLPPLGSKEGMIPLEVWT

Regarding `C[C@@H](C(=O)N1CCC(F)(F)C1)N1CCC(n2c(=O)[nH]c3ccccc32)CC1`, the pIC50 against Phospholipase D2 was 5.54; in data set [2], 5.92; against Phospholipase D1, 6.77. For the same molecule, the CLint scaled in data set [1] was 10 mL/min/kg; in data set [4], more than 300 mL/min/kg. Further, the efflux ratio in the data set on BCRP was 1.2; with MDR1 (P-gp), 2.5. This molecule also gave a CL free in [3] of 192 mL/min/kg. Besides, the clearance in data set [5] came out at 34 mL/min/kg.
For the molecule `C[C@H]1CN(C(=O)[C@H](C)N2CCC(n3c(=O)[nH]c4ccccc43)CC2)CCN1`, the values for the pIC50 (against Phospholipase D2; in [2]; against Phospholipase D1) were 5.96, 6.80 and 7.12, respectively. Further, the CLint scaled is less than 5 mL/min/kg in data set [1] and less than 10 mL/min/kg in data set [4]. The efflux ratio with BCRP turned out to be 2.3; with MDR1 (P-gp) it was 5.5. In [3], the CL free was 73 mL/min/kg. Also, the clearance in data set [5] turned out to be 39 mL/min/kg.
For the molecule `C[C@@H](C(=O)N1CCOCC1)N1CCC(n2c(=O)[nH]c3ccccc32)CC1`, the pIC50 is less than 5.00 at Phospholipase D2, 6.25 in [2] and 6.42 against Phospholipase D1. The CLint scaled is less than 5 mL/min/kg in data set [1] and 162 mL/min/kg in data set [4]. Further, the efflux ratio in the data set with BCRP is 1.5; in the data set on MDR1 (P-gp), 36. The same molecule yielded a clearance in data set [5] of 13 mL/min/kg.
